Experimental data reported in ChEMBL document CHEMBL4368914, “Tricyclic Indazoles-A Novel Class of Selective Estrogen Receptor Degrader Antagonists” (J Med Chem, 2019).

Test system: not listed separately
Assay: Intrinsic clearance in rat hepatocytes assessed per million cells
Assay type: ADME, cell-based, Hepatocyte
Settings: read-out: CLH
Method in brief: (§1)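 Rate of metabolism (µl/min/10⁶ cells) measured from DMSO stock in isolated hepatocytes diluted to 1x10⁶ cells/mL.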

Point of comparison: COc1cc(/C=C/C(=O)O)cc(F)c1[C@@H]1c2ccc3[nH]ncc3c2C[C@@H](C)N1CC(C)(F)F, hepatocyte CLint 32 µL/min/1e6 cells. Against it:
- C[C@@H]1Cc2c(ccc3[nH]ncc23)[C@@](C)(c2c(F)cc(/C=C/C(=O)O)cc2F)N1CC(C)(F)F — 1.6-fold lower, 20 µL/min/1e6 cells
- CC(C)CN1CCc2cccc3[nH]cc(c23)C1c1ccc(/C=C/C(=O)O)cc1 (stereo not given) — 3.2-fold lower, 10 µL/min/1e6 cells
- COc1cc(/C=C/C(=O)O)ccc1[C@@H]1c2ccc3[nH]ncc3c2C[C@@H](C)N1CC(C)(C)F — 1.9-fold lower, 17 µL/min/1e6 cells
- CC(C)CN1[C@H](c2ccc(/C=C/C(=O)O)cc2)c2ccc3[nH]ncc3c2C[C@H]1C — 4.6-fold lower, 7 µL/min/1e6 cells
- CC(C)CN1CCc2c(ccc3[nH]ncc23)[C@H]1c1ccc(/C=C/C(=O)O)cc1 — 3.2-fold lower, 10 µL/min/1e6 cells
- CC(C)CN1[C@H](c2ccc(/C=C/C(=O)O)cc2)c2ccc3[nH]ncc3c2CC1(C)C — 5.3-fold lower, 6 µL/min/1e6 cells

Test system: not listed separately
Assay: Intrinsic clearance in human hepatocytes assessed per million cells
Assay type: ADME, cell-based, Hepatocyte
Settings: read-out: CLH
Method in brief: as §1

Point of comparison: CC(C)CN1[C@H](c2ccc(/C=C/C(=O)O)cc2)c2ccc3[nH]ncc3c2C[C@H]1C, hepatocyte CLint 30 µL/min/1e6 cells. Against it:
- C[C@@H]1Cc2c(ccc3[nH]ncc23)[C@@](C)(c2c(F)cc(/C=C/C(=O)O)cc2F)N1CC(C)(F)F — 5-fold lower, 6 µL/min/1e6 cells
- COc1cc(/C=C/C(=O)O)ccc1[C@@H]1c2ccc3[nH]ncc3c2C[C@@H](C)N1CC(C)(C)F — 5-fold lower, 6 µL/min/1e6 cells
- COc1cc(/C=C/C(=O)O)cc(F)c1[C@@H]1c2ccc3[nH]ncc3c2C[C@@H](C)N1CC(C)(F)F — 5-fold lower, 6 µL/min/1e6 cells
- CC(C)CN1CCc2c(ccc3[nH]ncc23)[C@H]1c1ccc(/C=C/C(=O)O)cc1 — 1.7-fold higher, 51 µL/min/1e6 cells
- CC(C)CN1[C@H](c2ccc(/C=C/C(=O)O)cc2)c2ccc3[nH]ncc3c2CC1(C)C — 3.1-fold higher, 93 µL/min/1e6 cells

Target: T1, Estrogen receptor (Homo sapiens, UniProt P03372)
T1 sequence (P03372 whole entry): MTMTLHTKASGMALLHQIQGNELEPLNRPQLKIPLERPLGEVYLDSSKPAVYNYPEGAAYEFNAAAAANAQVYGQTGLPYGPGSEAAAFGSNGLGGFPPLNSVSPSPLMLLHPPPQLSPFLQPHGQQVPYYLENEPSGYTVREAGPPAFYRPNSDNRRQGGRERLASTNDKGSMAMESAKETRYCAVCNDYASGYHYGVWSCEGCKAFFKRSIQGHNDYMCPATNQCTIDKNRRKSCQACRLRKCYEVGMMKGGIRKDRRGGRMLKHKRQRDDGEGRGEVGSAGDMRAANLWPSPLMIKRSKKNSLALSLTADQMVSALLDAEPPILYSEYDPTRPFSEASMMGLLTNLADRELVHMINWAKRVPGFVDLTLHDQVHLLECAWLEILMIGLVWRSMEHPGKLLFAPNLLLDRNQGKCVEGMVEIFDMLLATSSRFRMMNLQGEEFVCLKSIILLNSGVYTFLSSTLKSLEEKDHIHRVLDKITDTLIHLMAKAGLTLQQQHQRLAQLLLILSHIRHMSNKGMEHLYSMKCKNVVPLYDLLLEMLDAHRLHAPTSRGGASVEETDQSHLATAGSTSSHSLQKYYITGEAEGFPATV
Assay: Induction of ERalpha degradation in human MCF7 cells after 18 to 24 hrs by in multiplexed cell assay
Assay type: cell-based
Settings: not given
Method in brief: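 MCF-7 cells were kept at 37 °C, 5% CO₂ in phenol red-free RPMI1640 with 5% charcoal-stripped FCS and 2 mmol/L glutamine. Compounds came from 10 mmol/L DMSO stocks.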

Point of comparison: C[C@@H]1Cc2c(ccc3[nH]ncc23)[C@@](C)(c2c(F)cc(/C=C/C(=O)O)cc2F)N1CC(C)(F)F, IC50 0.794 nM. Against it:
- CC(C)CN1CCc2cccc3[nH]cc(c23)C1c1ccc(/C=C/C(=O)O)cc1 (stereo not given) — higher, > 10000 nM
- COc1cc(/C=C/C(=O)O)ccc1[C@@H]1c2ccc3[nH]ncc3c2C[C@@H](C)N1CC(C)(C)F — within 1.5-fold, 0.631 nM
- COc1cc(/C=C/C(=O)O)cc(F)c1[C@@H]1c2ccc3[nH]ncc3c2C[C@@H](C)N1CC(C)(F)F — 4-fold lower, 0.2 nM
- CC(C)CN1[C@H](c2ccc(/C=C/C(=O)O)cc2)c2ccc3[nH]ncc3c2C[C@H]1C — within 1.5-fold, 0.631 nM
- CC(C)CN1CCc2c(ccc3[nH]ncc23)[C@H]1c1ccc(/C=C/C(=O)O)cc1 — 7.9-fold higher, 6.31 nM
- CC(C)CN1[C@H](c2ccc(/C=C/C(=O)O)cc2)c2ccc3[nH]ncc3c2CC1(C)C — 2-fold higher, 1.58 nM

Test system: not listed separately
Assay: Glutathione reactivity in human liver microsomes assessed as GSH trapping ratio of compound to clozapine
Assay type: ADME, Microsome
Settings: not given
Method in brief: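 Glutathione trapping in human liver microsomes, expressed as a ratio to clozapine.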

Work on COc1cc(/C=C/C(=O)O)ccc1[C@@H]1c2ccc3[nH]ncc3c2C[C@@H](C)N1CC(C)(C)F yielded a Ratio of under 0.04.
For CC(C)CN1[C@H](c2ccc(/C=C/C(=O)O)cc2)c2ccc3[nH]ncc3c2C[C@H]1C, the Ratio was under 0.04.
For CC(C)CN1CCc2c(ccc3[nH]ncc23)[C@H]1c1ccc(/C=C/C(=O)O)cc1, the Ratio was under 0.04.
With CC(C)CN1[C@H](c2ccc(/C=C/C(=O)O)cc2)c2ccc3[nH]ncc3c2CC1(C)C the Ratio was under 0.04.

Test system: not listed separately
Assay: Lipophilicity, log D of the compound at pH 7.4 by shake flask method
Assay type: physicochemical
Settings: buffer
Method in brief: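 Shake-flask measurement of logD at pH 7.4.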

Point of comparison: C[C@@H]1Cc2c(ccc3[nH]ncc23)[C@@](C)(c2c(F)cc(/C=C/C(=O)O)cc2F)N1CC(C)(F)F, logD 3. Against it:
- CC(C)CN1CCc2cccc3[nH]cc(c23)C1c1ccc(/C=C/C(=O)O)cc1 (stereo not given) — lower, 1
- COc1cc(/C=C/C(=O)O)ccc1[C@@H]1c2ccc3[nH]ncc3c2C[C@@H](C)N1CC(C)(C)F — lower, 2.2
- COc1cc(/C=C/C(=O)O)cc(F)c1[C@@H]1c2ccc3[nH]ncc3c2C[C@@H](C)N1CC(C)(F)F — lower, 2.8
- CC(C)CN1CCc2c(ccc3[nH]ncc23)[C@H]1c1ccc(/C=C/C(=O)O)cc1 — lower, 1.9
- CC(C)CN1[C@H](c2ccc(/C=C/C(=O)O)cc2)c2ccc3[nH]ncc3c2CC1(C)C — lower, 2

Target: T1, Estrogen receptor
Assay: Binding affinity to recombinant human GST-tagged ERalpha LBD expressed in baculovirus-infected insect cells by lantha screen assay
Settings: not given

Point of comparison: CC(C)CN1[C@H](c2ccc(/C=C/C(=O)O)cc2)c2ccc3[nH]ncc3c2CC1(C)C, IC50 20 nM. Against it:
- C[C@@H]1Cc2c(ccc3[nH]ncc23)[C@@](C)(c2c(F)cc(/C=C/C(=O)O)cc2F)N1CC(C)(F)F — 63-fold lower, 0.316 nM
- CC(C)CN1CCc2cccc3[nH]cc(c23)C1c1ccc(/C=C/C(=O)O)cc1 (stereo not given) — 2000-fold higher, 39800 nM
- COc1cc(/C=C/C(=O)O)ccc1[C@@H]1c2ccc3[nH]ncc3c2C[C@@H](C)N1CC(C)(C)F — 13-fold lower, 1.58 nM
- COc1cc(/C=C/C(=O)O)cc(F)c1[C@@H]1c2ccc3[nH]ncc3c2C[C@@H](C)N1CC(C)(F)F — 63-fold lower, 0.316 nM
- CC(C)CN1[C@H](c2ccc(/C=C/C(=O)O)cc2)c2ccc3[nH]ncc3c2C[C@H]1C — 2-fold lower, 10 nM
- CC(C)CN1CCc2c(ccc3[nH]ncc23)[C@H]1c1ccc(/C=C/C(=O)O)cc1 — within 1.5-fold, 25.1 nM

Test system: not listed separately
Assay: Fraction unbound in 10% human plasma by equilibrium dialysis
Assay type: ADME, cell-free
Settings: 10% plasma
Method in brief: (§2)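 Equilibrium dialysis from DMSO stock in 10% plasma, either Alderley Park Han Wistar rat plasma or human plasma.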

Point of comparison: COc1cc(/C=C/C(=O)O)cc(F)c1[C@@H]1c2ccc3[nH]ncc3c2C[C@@H](C)N1CC(C)(F)F, fraction unbound 0.007. Against it:
- C[C@@H]1Cc2c(ccc3[nH]ncc23)[C@@](C)(c2c(F)cc(/C=C/C(=O)O)cc2F)N1CC(C)(F)F — lower, 0.0027
- CC(C)CN1CCc2cccc3[nH]cc(c23)C1c1ccc(/C=C/C(=O)O)cc1 (stereo not given) — higher, 0.11
- COc1cc(/C=C/C(=O)O)ccc1[C@@H]1c2ccc3[nH]ncc3c2C[C@@H](C)N1CC(C)(C)F — higher, 0.0098
- CC(C)CN1[C@H](c2ccc(/C=C/C(=O)O)cc2)c2ccc3[nH]ncc3c2C[C@H]1C — higher, 0.022
- CC(C)CN1CCc2c(ccc3[nH]ncc23)[C@H]1c1ccc(/C=C/C(=O)O)cc1 — higher, 0.07
- CC(C)CN1[C@H](c2ccc(/C=C/C(=O)O)cc2)c2ccc3[nH]ncc3c2CC1(C)C — higher, 0.036

Test system: not listed separately
Assay: Fraction unbound in Alderley Park Han Wistar rat plasma by equilibrium dialysis
Assay type: ADME, cell-free
Settings: not given
Method in brief: as §2

Point of comparison: CC(C)CN1[C@H](c2ccc(/C=C/C(=O)O)cc2)c2ccc3[nH]ncc3c2C[C@H]1C, fraction unbound 0.034. Against it:
- CC(C)CN1CCc2cc(O)ccc2[C@H]1c1ccc(/C=C/C(=O)O)cc1 — higher, 0.037
- C[C@@H]1Cc2c(ccc3[nH]ncc23)[C@@](C)(c2c(F)cc(/C=C/C(=O)O)cc2F)N1CC(C)(F)F — lower, 0.0076
- COc1cc(/C=C/C(=O)O)ccc1[C@@H]1c2ccc3[nH]ncc3c2C[C@@H](C)N1CC(C)(C)F — higher, 0.046
- CC(C)CN1CCc2c(ccc3[nH]ncc23)[C@H]1c1ccc(/C=C/C(=O)O)cc1 — higher, 0.036
- CC(C)CN1[C@H](c2ccc(/C=C/C(=O)O)cc2)c2ccc3[nH]ncc3c2CC1(C)C — higher, 0.066
